Results: ChEMBL document CHEMBL2040808, “Design, synthesis, and in vitro activity of novel 2'-O-substituted 15-membered azalides” (J Med Chem, 2012)
Values after ≈ are worked out from the molar mass of the structure shown.

Experiments:
[1] = test system: Plasmodium falciparum; assay: Antimalarial activity against chloroquine-sensitive Plasmodium falciparum 3D7A infected in type A rhesus-positive human erythrocytes assessed as [3H]hypoxanthine incorporation after 48 hrs by scintillation counting; assay type: functional, organism-based
Method in brief: (§1)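 Modified semiautomated microdilution: compounds dissolved in DMSO, diluted in RPMI 1640 with 10% v/v human plasma, serial 1:2 dilutions in triplicate. Infected erythrocytes at 3% hematocrit, 0.25−0.55% parasitemia. [3H]hypoxanthine at 12.5−16 μCi/mL final. Incubated 48 h, 37 °C, in 5% O2/3% CO2/92% N2. Harvested on fiberglass strips, scintillation counted. IC50 by nonlinear regression of concentration−response curves.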

[2] = test system: Plasmodium falciparum; assay: Antimalarial activity against chloroquine-resistant Plasmodium falciparum W2 infected in type A rhesus-positive human erythrocytes assessed as [3H]hypoxanthine incorporation after 48 hrs by scintillation counting; assay type: functional, organism-based; method in brief: as §1
[3] = test system: Plasmodium falciparum; assay: Ratio of IC50 for azithromycin to compound IC50 for chloroquine-sensitive Plasmodium falciparum 3D7A infected in type A rhesus-positive human erythrocytes assessed as [3H]hypoxanthine incorporation after 48 hrs by scintillation counting; assay type: functional
[4] = test system: Plasmodium falciparum; assay: Ratio of IC50 for azithromycin to compound IC50 for chloroquine-resistant Plasmodium falciparum W2 infected in type A rhesus-positive human erythrocytes assessed as [3H]hypoxanthine incorporation after 48 hrs by scintillation counting; assay type: functional
[5] = test system: HepG2; assay: Cytotoxicity against human HepG2 cells after 24 hrs by MTS assay; assay type: cell-based; details: HepG2, 24 h
Method in brief: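 Hep G2 cells were kept in RPMI 1640 with 10% FBS at 37 °C and 5% CO2. Wells held 50000 cells and received 1:2 serial dilutions of compound (DMSO stock diluted in medium) for 24 h. MTS reagent was then added for 2 h, absorbance was read at 490 nm, and IC50 was taken from response curves.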

[6] = Selectivity ratio of IC50 for human HepG2 cells to IC50 for chloroquine-sensitive Plasmodium falciparum 3D7A; assay type: ADME, cell-based; details: HepG2 cells versus Plasmodium falciparum 3D7A, read-out: Ratio IC50
Method in brief: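 Selectivity is the HepG2 IC50 divided by the P. falciparum IC50. For HepG2, 50000 cells per well in RPMI 1640 with 10% FBS were exposed to 1:2 serial dilutions for 24 h at 37 °C, 5% CO2. MTS was added for 2 h and absorbance read at 490 nm. Parasite IC50 came from the 48 h [3H]hypoxanthine assay.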

[7] = test system: Streptococcus pneumoniae; assay: Antibacterial activity against Streptococcus pneumoniae isolate SP030 by broth microdilution method; assay type: functional
Method in brief: (§2)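 Standard broth microdilution MIC against macrolide-sensitive strains. For streptococci, 5% horse serum replaced lysed horse blood in the broth, and inocula were grown on Columbia agar with 5% sheep blood. S. aureus was grown on Mueller–Hinton agar.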

[8] = test system: Streptococcus pyogenes; assay: Antibacterial activity against Streptococcus pyogenes isolate 3565 by broth microdilution method; assay type: functional; method in brief: as §2
[9] = test system: Staphylococcus aureus; assay: Antibacterial activity against Staphylococcus aureus ATCC 13709 by broth microdilution method; assay type: functional; method in brief: as §2
[10] = Aqueous solubility of the compound at pH 4; assay type: physicochemical
[11] = Selectivity ratio of IC50 for human HepG2 cells to IC50 for chloroquine-sensitive Plasmodium falciparum 3D7A; details: HepG2 cells versus Plasmodium falciparum 3D7A

CC[C@H]1OC(=O)[C@H](C)[C@@H](O[C@H]2C[C@@](C)(OC)[C@@H](O)[C@H](C)O2)[C@H](C)[C@@H](O[C@@H]2O[C@H](C)C[C@H](N(C)C)[C@H]2OCCCNC(=O)CNc2ccnc3cc(Cl)ccc23)[C@](C)(O)C[C@@H](C)CN(C)[C@H](C)[C@@H](O)[C@]1(C)O
IC50 [1]: 14 nM
IC50 [2]: 9 nM
Ratio IC50 [3]: 3
Ratio IC50 [4]: 3
IC50 [5]: 28000 nM
selectivity ratio [6]: 132
MIC [7]: > 64 µg/mL
MIC [8]: > 64 µg/mL
MIC [9]: > 64 µg/mL
solubility [10]: > 10000 µg/mL
selectivity ratio [11]: 132

CC[C@H]1OC(=O)[C@H](C)[C@@H](O[C@H]2C[C@@](C)(OC)[C@@H](O)[C@H](C)O2)[C@H](C)[C@@H](O[C@@H]2O[C@H](C)C[C@H](N(C)C)[C@H]2OCCCNCc2ccnc3ccccc23)[C@](C)(O)C[C@@H](C)CN(C)[C@H](C)[C@@H](O)[C@]1(C)O
IC50 [1]: 141 nM
IC50 [2]: 78 nM
Ratio IC50 [3]: 3
Ratio IC50 [4]: 3
IC50 [5]: 45000 nM
selectivity ratio [6]: 132
MIC [7]: > 64 µg/mL
MIC [8]: > 64 µg/mL
MIC [9]: > 64 µg/mL
solubility [10]: > 10000 µg/mL
selectivity ratio [11]: 132

CC[C@H]1OC(=O)[C@H](C)[C@@H](O[C@H]2C[C@@](C)(OC)[C@@H](O)[C@H](C)O2)[C@H](C)[C@@H](O[C@@H]2O[C@H](C)C[C@H](N(C)C)[C@H]2OCCCNCc2cnc3ccccc3c2)[C@](C)(O)C[C@@H](C)CN(C)[C@H](C)[C@@H](O)[C@]1(C)O
IC50 [1]: 228 nM
IC50 [2]: 46 nM
Ratio IC50 [3]: 3
Ratio IC50 [4]: 3
IC50 [5]: 20000 nM
selectivity ratio [6]: 88
MIC [7]: > 64 µg/mL
MIC [8]: > 64 µg/mL
MIC [9]: > 64 µg/mL
solubility [10]: > 10000 µg/mL
selectivity ratio [11]: 88

CC[C@H]1OC(=O)[C@H](C)[C@@H](O)[C@H](C)[C@@H](O[C@@H]2O[C@H](C)C[C@H](N(C)C)[C@H]2OCCCNC(=O)CCCNc2ccnc3cc(Cl)ccc23)[C@](C)(O)C[C@@H](C)CN(C)[C@H](C)[C@@H](O)[C@]1(C)O
IC50 [1]: 402 nM
IC50 [2]: 224 nM
Ratio IC50 [3]: 3
Ratio IC50 [4]: 3
IC50 [5]: 75000 nM
selectivity ratio [6]: 132
MIC [7]: > 64 µg/mL
MIC [8]: > 64 µg/mL
MIC [9]: > 64 µg/mL
solubility [10]: > 10000 µg/mL
selectivity ratio [11]: 132

CC[C@H]1OC(=O)[C@H](C)[C@@H](O[C@H]2C[C@@](C)(OC)[C@@H](O)[C@H](C)O2)[C@H](C)[C@@H](O[C@@H]2O[C@H](C)C[C@H](N(C)C)[C@H]2OCCCNc2ccnc3ccccc23)[C@](C)(O)C[C@@H](C)CN(C)[C@H](C)[C@@H](O)[C@]1(C)O
IC50 [1]: 64 nM
IC50 [2]: 35 nM
Ratio IC50 [3]: 3
Ratio IC50 [4]: 3
IC50 [5]: 80000 nM
selectivity ratio [6]: 132
MIC [7]: 32 µg/mL (≈ 34.3 µM)
MIC [8]: 32 µg/mL (≈ 34.3 µM)
MIC [9]: 16 µg/mL (≈ 17.1 µM)
solubility [10]: > 10000 µg/mL
selectivity ratio [11]: 132
